Experimental data from ChEMBL document CHEMBL1155849, “Cadinane sesquiterpenes from the leaves of Eupatorium adenophorum” (J Nat Prod, 2008).

Tests used:
Format in all cases: functional, cell-based
HCT-8 = assay: Cytotoxicity against human HCT8 cells by MTT assay
How it was run: (§1)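 Cell proliferation was read out by MTT. The lines were HCT-8 (colon), Bel-7402 (hepatoma) and A2780 (ovarian), all of human origin. Values are reported as IC50.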

Bel-7402 = assay: Cytotoxicity against human Bel7402 cells by MTT assay; how it was run: as §1
A2780 = assay: Cytotoxicity against human A2780 cells by MTT assay; how it was run: as §1

## CC1=C[C@H]2[C@@H](CC1)[C@H](C)C[C@H](O)[C@@]2(O)C(C)C
HCT-8
  IC50: 2 µM
Bel-7402
  IC50: 1.7 µM
A2780
  IC50: 1.7 µM

## CC1=C[C@@H]2C3=C(C)COO[C@@]3(O)C[C@@H](C)[C@@H]2CC1=O
HCT-8
  IC50: > 5 µM
Bel-7402
  IC50: > 5 µM
A2780
  IC50: > 5 µM

## CC1=C[C@@H]2C3=C(C)C(=O)O[C@H]3C[C@@H](C)[C@@H]2CC1=O
HCT-8
  IC50: > 5 µM
Bel-7402
  IC50: > 5 µM
A2780
  IC50: > 5 µM

## CC1=C[C@@H]2C3=C(C)C(=O)O[C@]3([C@@]34C[C@@H](C)[C@@H]5CC(=O)C(C)=C[C@@H]5C3=C(C)C(=O)O4)C[C@@H](C)[C@@H]2CC1=O
HCT-8
  IC50: > 5 µM
Bel-7402
  IC50: > 5 µM
A2780
  IC50: > 5 µM
